According to ChEMBL document CHEMBL3271988, “Nitrogen analogues of 1,4-benzoquinones. Activities against the ascitic sarcoma 180 of mice” (J Med Chem, 1978):
The source made the active and inactive calls. The rule behind the calls is not given here.

Key:
[1] = Half life of the compound in water at pH 7 at 25 degC by spectrophotometry; type: physicochemical
Outline: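 Compound dissolved in absolute ethanol, then diluted into 0.01 M Tris buffer brought to pH 7 with HCl, 25 °C. Absorbance at λmax followed over hours or days; log absorbance vs time fitted by least squares, rate constant and half-time taken from the slope.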

Sarcoma-180 [2] = experiment: Antitumor activity against mouse Sarcoma 180 cells allografted in Swiss mouse assessed as cure at 6 mg/kg, ip three doses were given at 24 hrs interval starting 24 hrs after allograft injection measured after 60 days; type: functional, organism-based; set-up: dose 6 mg/kg
Outline: (§1)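 Swiss mice given 10^6 ascitic sarcoma 180 cells ip. Starting 24 h later, three ip doses were given 24 h apart. Controls got isotonic salt solution on the same schedule. A cure was a mouse alive with no evidence of cancer cells 60 days after cell injection, reported per 6 mice.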

Sarcoma-180 [3] = experiment: Antitumor activity against mouse Sarcoma 180 cells allografted in Swiss mouse assessed as weight gain at 6 mg/kg, ip three doses were given at 24 hrs interval starting 24 hrs after allograft injection measured after 3 days relative to control; type: functional; details: route intraperitoneal
Outline: (§2)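 Ascitic sarcoma 180 model in Swiss mice: 10^6 cells ip, then three ip doses at 24-h intervals beginning 24 h later. Mice were weighed 1 day after cell injection and again 3 days later (24 h after the third dose). Percent weight gain of treated mice was compared with saline-treated controls on the same schedule.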

[4] = Redox potential of the compound in alcohol-water solution; details: buffer
Sarcoma-180 [5] = experiment: Antitumor activity against mouse Sarcoma 180 cells allografted in Swiss mouse assessed as survival at 6 mg/kg, ip three doses were given at 24 hrs interval starting 24 hrs after allograft injection measured after 5 days; type: functional, organism-based; set-up: dose 6 mg/kg
Outline: (§3)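 Swiss mice were injected ip with 10^6 ascitic sarcoma 180 cells. Three daily ip doses followed, the first 24 h after cell injection. The read-out was the number of mice surviving at 5 days, out of 6 treated.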

[6] = Acute toxicity in single ip dosed Swiss mouse assessed as death up to 5 days; type: organism-based; details: in vivo
Outline: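 Male Swiss mice given one ip dose. LD50 taken as the single dose killing 50% of animals within 5 days.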

Sarcoma-180 [7] = experiment: Antitumor activity against mouse Sarcoma 180 cells allografted in Swiss mouse assessed as survival time at 6 mg/kg, ip three doses were given at 24 hrs interval starting 24 hrs after allograft injection relative to control; type: functional; details: route intraperitoneal
Outline: (§4)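 Swiss mice inoculated ip with 10^6 ascitic sarcoma 180 cells. Compound given ip daily ×3 at 24-h intervals, starting 24 h after inoculation. Controls received isotonic saline on the same schedule; 6 mice per group. Mice alive at 60 days counted as 60 days in mean survival (±SD).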

Sarcoma-180 [8] = experiment: Antitumor activity against mouse Sarcoma 180 cells allografted in Swiss mouse at 6 mg/kg, ip three doses were given at 24 hrs interval starting 24 hrs after allograft injection relative to control; type: functional; details: route intraperitoneal
Outline: (§5)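 Swiss mice received 10^6 ascitic sarcoma 180 cells ip, then three ip doses 24 h apart starting at 24 h. Controls got isotonic salt solution on the same schedule. T/C% is mean survival time of treated over controls (6 mice per group).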

Sarcoma-180 [9] = experiment: Antitumor activity against mouse Sarcoma 180 cells allografted in Swiss mouse assessed as weight gain at 150 mg/kg, ip three doses were given at 24 hrs interval starting 24 hrs after allograft injection measured after 3 days relative to control; type: functional; details: route intraperitoneal; outline: as §2
Sarcoma-180 [10] = experiment: Antitumor activity against mouse Sarcoma 180 cells allografted in Swiss mouse assessed as survival at 150 mg/kg, ip three doses were given at 24 hrs interval starting 24 hrs after allograft injection measured after 5 days; type: functional, organism-based; set-up: dose 150 mg/kg; outline: as §3
Sarcoma-180 [11] = experiment: Antitumor activity against mouse Sarcoma 180 cells allografted in Swiss mouse assessed as survival time at 150 mg/kg, ip three doses were given at 24 hrs interval starting 24 hrs after allograft injection relative to control; type: functional; details: route intraperitoneal; outline: as §4
Sarcoma-180 [12] = experiment: Antitumor activity against mouse Sarcoma 180 cells allografted in Swiss mouse assessed as cure at 150 mg/kg, ip three doses were given at 24 hrs interval starting 24 hrs after allograft injection measured after 60 days; type: functional, organism-based; set-up: dose 150 mg/kg; outline: as §1
Sarcoma-180 [13] = experiment: Antitumor activity against mouse Sarcoma 180 cells allografted in Swiss mouse at 150 mg/kg, ip three doses were given at 24 hrs interval starting 24 hrs after allograft injection relative to control; type: functional; details: route intraperitoneal; outline: as §5
Sarcoma-180 [14] = experiment: Antitumor activity against mouse Sarcoma 180 cells allografted in Swiss mouse assessed as weight gain at 20 mg/kg, ip three doses were given at 24 hrs interval starting 24 hrs after allograft injection measured after 3 days relative to control; type: functional; details: route intraperitoneal; outline: as §2
Sarcoma-180 [15] = experiment: Antitumor activity against mouse Sarcoma 180 cells allografted in Swiss mouse at 20 mg/kg, ip three doses were given at 24 hrs interval starting 24 hrs after allograft injection relative to control; type: functional; details: route intraperitoneal; outline: as §5
Sarcoma-180 [16] = experiment: Antitumor activity against mouse Sarcoma 180 cells allografted in Swiss mouse assessed as survival time at 20 mg/kg, ip three doses were given at 24 hrs interval starting 24 hrs after allograft injection relative to control; type: functional; details: route intraperitoneal; outline: as §4
Sarcoma-180 [17] = experiment: Antitumor activity against mouse Sarcoma 180 cells allografted in Swiss mouse assessed as cure at 20 mg/kg, ip three doses were given at 24 hrs interval starting 24 hrs after allograft injection measured after 60 days; type: functional, organism-based; set-up: dose 20 mg/kg; outline: as §1
Sarcoma-180 [18] = experiment: Antitumor activity against mouse Sarcoma 180 cells allografted in Swiss mouse assessed as survival at 20 mg/kg, ip three doses were given at 24 hrs interval starting 24 hrs after allograft injection measured after 5 days; type: functional, organism-based; set-up: dose 20 mg/kg; outline: as §3
Sarcoma-180 [19] = experiment: Antitumor activity against mouse Sarcoma 180 cells allografted in Swiss mouse assessed as weight gain at 10 mg/kg, ip three doses were given at 24 hrs interval starting 24 hrs after allograft injection measured after 3 days relative to control; type: functional; details: route intraperitoneal; outline: as §2
Sarcoma-180 [20] = experiment: Antitumor activity against mouse Sarcoma 180 cells allografted in Swiss mouse assessed as cure at 10 mg/kg, ip three doses were given at 24 hrs interval starting 24 hrs after allograft injection measured after 60 days; type: functional, organism-based; set-up: dose 10 mg/kg; outline: as §1
Sarcoma-180 [21] = experiment: Antitumor activity against mouse Sarcoma 180 cells allografted in Swiss mouse assessed as survival at 10 mg/kg, ip three doses were given at 24 hrs interval starting 24 hrs after allograft injection measured after 5 days; type: functional, organism-based; set-up: dose 10 mg/kg; outline: as §3
Sarcoma-180 [22] = experiment: Antitumor activity against mouse Sarcoma 180 cells allografted in Swiss mouse assessed as survival time at 10 mg/kg, ip three doses were given at 24 hrs interval starting 24 hrs after allograft injection relative to control; type: functional; details: route intraperitoneal; outline: as §4
Sarcoma-180 [23] = experiment: Antitumor activity against mouse Sarcoma 180 cells allografted in Swiss mouse at 10 mg/kg, ip three doses were given at 24 hrs interval starting 24 hrs after allograft injection relative to control; type: functional; details: route intraperitoneal; outline: as §5
Sarcoma-180 [24] = experiment: Antitumor activity against mouse Sarcoma 180 cells allografted in Swiss mouse assessed as survival time at 70 mg/kg, ip three doses were given at 24 hrs interval starting 24 hrs after allograft injection relative to control; type: functional; details: route intraperitoneal; outline: as §4
Sarcoma-180 [25] = experiment: Antitumor activity against mouse Sarcoma 180 cells allografted in Swiss mouse assessed as weight gain at 70 mg/kg, ip three doses were given at 24 hrs interval starting 24 hrs after allograft injection measured after 3 days relative to control; type: functional; details: route intraperitoneal; outline: as §2
Sarcoma-180 [26] = experiment: Antitumor activity against mouse Sarcoma 180 cells allografted in Swiss mouse assessed as cure at 70 mg/kg, ip three doses were given at 24 hrs interval starting 24 hrs after allograft injection measured after 60 days; type: functional, organism-based; set-up: dose 70 mg/kg; outline: as §1
Sarcoma-180 [27] = experiment: Antitumor activity against mouse Sarcoma 180 cells allografted in Swiss mouse at 70 mg/kg, ip three doses were given at 24 hrs interval starting 24 hrs after allograft injection relative to control; type: functional; details: route intraperitoneal
Outline: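 Swiss mice given 10^6 ascitic sarcoma 180 cells ip; three ip doses at 24-h intervals starting 24 h later; controls received isotonic salt solution on the same schedule. […] Cures = alive without cancer cells at 60 days.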

Sarcoma-180 [28] = experiment: Antitumor activity against mouse Sarcoma 180 cells allografted in Swiss mouse assessed as survival at 70 mg/kg, ip three doses were given at 24 hrs interval starting 24 hrs after allograft injection measured after 5 days; type: functional, organism-based; set-up: dose 70 mg/kg; outline: as §3
Sarcoma-180 [29] = experiment: Antitumor activity against mouse Sarcoma 180 cells allografted in Swiss mouse assessed as survival time at 15 mg/kg, ip three doses were given at 24 hrs interval starting 24 hrs after allograft injection relative to control; type: functional; details: route intraperitoneal; outline: as §4
Sarcoma-180 [30] = experiment: Antitumor activity against mouse Sarcoma 180 cells allografted in Swiss mouse assessed as survival at 15 mg/kg, ip three doses were given at 24 hrs interval starting 24 hrs after allograft injection measured after 5 days; type: functional, organism-based; set-up: dose 15 mg/kg; outline: as §3
Sarcoma-180 [31] = experiment: Antitumor activity against mouse Sarcoma 180 cells allografted in Swiss mouse assessed as cure at 15 mg/kg, ip three doses were given at 24 hrs interval starting 24 hrs after allograft injection measured after 60 days; type: functional, organism-based; set-up: dose 15 mg/kg; outline: as §1
Sarcoma-180 [32] = experiment: Antitumor activity against mouse Sarcoma 180 cells allografted in Swiss mouse at 15 mg/kg, ip three doses were given at 24 hrs interval starting 24 hrs after allograft injection relative to control; type: functional; details: route intraperitoneal; outline: as §5
Sarcoma-180 [33] = experiment: Antitumor activity against mouse Sarcoma 180 cells allografted in Swiss mouse assessed as weight gain at 15 mg/kg, ip three doses were given at 24 hrs interval starting 24 hrs after allograft injection measured after 3 days relative to control; type: functional; details: route intraperitoneal; outline: as §2
Sarcoma-180 [34] = experiment: Antitumor activity against mouse Sarcoma 180 cells allografted in Swiss mouse assessed as survival time at 30 mg/kg, ip three doses were given at 24 hrs interval starting 24 hrs after allograft injection relative to control; type: functional; details: route intraperitoneal; outline: as §4
Sarcoma-180 [35] = experiment: Antitumor activity against mouse Sarcoma 180 cells allografted in Swiss mouse assessed as cure at 30 mg/kg, ip three doses were given at 24 hrs interval starting 24 hrs after allograft injection measured after 60 days; type: functional, organism-based; set-up: dose 30 mg/kg; outline: as §1
Sarcoma-180 [36] = experiment: Antitumor activity against mouse Sarcoma 180 cells allografted in Swiss mouse assessed as weight gain at 30 mg/kg, ip three doses were given at 24 hrs interval starting 24 hrs after allograft injection measured after 3 days relative to control; type: functional; details: route intraperitoneal; outline: as §2
Sarcoma-180 [37] = experiment: Antitumor activity against mouse Sarcoma 180 cells allografted in Swiss mouse at 30 mg/kg, ip three doses were given at 24 hrs interval starting 24 hrs after allograft injection relative to control; type: functional; details: route intraperitoneal; outline: as §5
Sarcoma-180 [38] = experiment: Antitumor activity against mouse Sarcoma 180 cells allografted in Swiss mouse assessed as survival at 30 mg/kg, ip three doses were given at 24 hrs interval starting 24 hrs after allograft injection measured after 5 days; type: functional, organism-based; set-up: dose 30 mg/kg; outline: as §3

## CC1=C/C(=N\c2ccc(N(C)C)cc2)C=CC1=O
[1]
  half-life: 83.8 days
Sarcoma-180 [2]
  Activity: inactive
Sarcoma-180 [3]
  Activity: -0.6%
[4]
  Redox potential: 0.604 V
Sarcoma-180 [5]
  Activity: Active
[6]
  LD50 at 120 h: 27 mg/kg
Sarcoma-180 [7]
  Survival: 18 days
Sarcoma-180 [8]
  T/C: 127%

## O=C1C=CC(=NO)C=C1
Sarcoma-180 [9]
  Activity: -5.2%
Sarcoma-180 [10]
  Activity: Active
Sarcoma-180 [11]
  Survival: 17.8 days
[4]
  Redox potential: 0.544 V
Sarcoma-180 [12]
  Activity: inactive
Sarcoma-180 [13]
  T/C: 135%
[6]
  LD50 at 120 h: 260 mg/kg

## CC(=O)Oc1ccc(N=C2C=CC(=O)C=C2)cc1
Sarcoma-180 [14]
  Activity: -1.5%
Sarcoma-180 [15]
  T/C: 130%
[4]
  Redox potential: 0.633 V
Sarcoma-180 [16]
  Survival: 19.2 days
Sarcoma-180 [17]
  Activity: inactive
[6]
  LD50 at 120 h: 90 mg/kg
Sarcoma-180 [18]
  Activity: Active

## O=C1C(Cl)=CC(=NCl)C=C1Cl
Sarcoma-180 [19]
  Activity: -14.2%
[1]
  half-life: 1.67 days
Sarcoma-180 [20]
  Activity: inactive
[4]
  Redox potential: 0.659 V
Sarcoma-180 [21]
  Activity: Active
Sarcoma-180 [22]
  Survival: 25.3 days
[6]
  LD50 at 120 h: 20 mg/kg
Sarcoma-180 [23]
  T/C: 220%

## O=C1C=C/C(=N/O)C=C1Cl
[1]
  half-life: 13.1 days
[4]
  Redox potential: 0.516 V
Sarcoma-180 [24]
  Survival: 12.2 days
Sarcoma-180 [25]
  Activity: 13.4%
Sarcoma-180 [26]
  Activity: inactive
Sarcoma-180 [27]
  T/C: 130%
Sarcoma-180 [28]
  Activity: Active
[6]
  LD50 at 120 h: 240 mg/kg

## O=C1C=CC(=NBr)C=C1
Sarcoma-180 [29]
  Survival: 15.5 days
[4]
  Redox potential: 0.518 V
Sarcoma-180 [30]
  Activity: Active
Sarcoma-180 [31]
  Activity: inactive
Sarcoma-180 [32]
  T/C: 145%
Sarcoma-180 [33]
  Activity: -3.8%
[6]
  LD50 at 120 h: 40 mg/kg

## CN(C)c1ccc(N=C2C=CC(=O)C=C2)cc1
[1]
  half-life: 29.2 days
Sarcoma-180 [34]
  Survival: 19.2 days
Sarcoma-180 [35]
  Activity: inactive
Sarcoma-180 [36]
  Activity: -0.9%
[4]
  Redox potential: 0.628 V
Sarcoma-180 [37]
  T/C: 132%
Sarcoma-180 [38]
  Activity: Active
[6]
  LD50 at 120 h: 80 mg/kg
